# Sampled rows, rich in hits. Any-hit rate of the full collection: about 3.8%.
# MC4R antag cAMP: human MC4R antagonism in cAMP assay; P32245; MC4R-expressing cells, MTII-stimulated cAMP, LANCE TR-FRET; inhibition, % at 6.5 µM; hit rate 0.48% among 360,000;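 active = inhibition above its plate's cutoff, the mean of tested wells on that plate plus 3 SD, cut at about 29% in these data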
#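 System – human MC4R-expressing U2OS cells · Also added – Melanotan II · Dosing – one concentration, 6.5 µM nominal · Timing – 30-min compound, 1-h challenge, 1-h detection, room temperature · Measured by – Eu-cAMP/anti-cAMP TR-FRET, emission 671 nm · Replicates – singlicate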
# Beta apoptosis: blocks beta cell apoptosis; INS-1E cytokine-induced death, ATP luminescence, 48 h; percent of positive-control rescue, neutral wells zero; protection from apoptosis, % (concentration not given with the values); hit rate 0.8% among 300,000; AID 435005;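 active = Every replicate reaches about 75%, or at least half do and their mean reaches it too, limit read from the data; inconclusive = At least half of replicates reach the limit but their mean does not; inactive = Under half of replicates reach the limit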;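 also: higher means more ATP so stronger rescue from cytokine killing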
# CSC inhib: cancer stem cell inhibition | cancer stem cell-like cells viability, luminescence | inhibition, % at 7.5 µM | hit rate 1.1% among 300,000 | AID 2717; in the data active = inhibition above about 75%; inconclusive = no clear call, values can overlap the other calls; tested in HMLE shEcad cells
# ANO1 block: blocks the mouse calcium-activated chloride channel TMEM16A. normalized B-score (activity score, 25-100; higher = stronger inhibition) at 10 µM. Q8BHY3. HEK293 TMEM16A/YFP iodide influx fluorescence, ionomycin. hit rate 1.2% among 310,000;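 active = ratio plate-corrected score three or more library SD toward inhibition, starting fluorescence score within five deviations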;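 also: score derived from kinetic fluorescence span divided by baseline fluorescence per well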
# Target sequence (Q8BHY3 whole entry, looked up): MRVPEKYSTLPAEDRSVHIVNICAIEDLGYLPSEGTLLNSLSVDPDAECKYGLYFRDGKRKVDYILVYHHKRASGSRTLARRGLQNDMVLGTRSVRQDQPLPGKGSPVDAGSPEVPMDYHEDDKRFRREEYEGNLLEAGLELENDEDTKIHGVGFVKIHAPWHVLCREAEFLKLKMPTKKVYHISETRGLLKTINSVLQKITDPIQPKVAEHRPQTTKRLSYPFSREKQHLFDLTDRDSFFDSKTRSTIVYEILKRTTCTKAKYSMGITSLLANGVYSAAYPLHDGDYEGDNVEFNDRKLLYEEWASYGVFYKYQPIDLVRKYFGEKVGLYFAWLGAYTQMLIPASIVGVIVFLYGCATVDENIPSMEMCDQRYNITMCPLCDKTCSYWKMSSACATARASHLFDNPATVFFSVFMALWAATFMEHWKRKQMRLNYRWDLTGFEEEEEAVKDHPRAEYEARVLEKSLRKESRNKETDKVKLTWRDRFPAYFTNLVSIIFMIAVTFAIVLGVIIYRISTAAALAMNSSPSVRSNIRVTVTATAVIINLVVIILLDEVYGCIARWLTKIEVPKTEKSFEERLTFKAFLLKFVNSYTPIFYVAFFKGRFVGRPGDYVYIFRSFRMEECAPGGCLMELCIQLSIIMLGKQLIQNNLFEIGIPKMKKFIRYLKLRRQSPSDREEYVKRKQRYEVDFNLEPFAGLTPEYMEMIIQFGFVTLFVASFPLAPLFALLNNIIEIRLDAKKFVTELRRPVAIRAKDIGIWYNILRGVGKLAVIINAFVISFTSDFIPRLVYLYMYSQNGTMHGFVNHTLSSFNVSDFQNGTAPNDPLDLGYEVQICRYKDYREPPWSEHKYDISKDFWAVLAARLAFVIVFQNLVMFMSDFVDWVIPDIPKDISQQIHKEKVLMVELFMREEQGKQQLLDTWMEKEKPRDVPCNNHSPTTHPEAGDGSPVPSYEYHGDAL
# ANO1 activ: mouse TMEM16A channel activation, primary screen | Q8BHY3 | HEK293 TMEM16A/YFP-H148Q/I152L, iodide quench fluorescence; active compounds read low | B-score at 10 µM | hit rate 0.3% among 340,000;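 active = fluorescence-ratio B-score plate-corrected deviation score at least 3 library SD below zero, with starting fluorescence score within 5 deviations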;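 also: channel opened by trigger with iodide after compound preincubation; score built on the fluorescence ratio of max minus min over baseline; more negative score means more quench and so TMEM16A activation or potentiation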
# MC4R barr agon: agonists of human melanocortin 4 receptor (MC4R) beta-arrestin. P32245. U2OS MC4R beta-arrestin complementation, luminescence; percent of melanotan II response, DMSO zero. activation, % at 8.9 µM. hit rate 0.98% among 360,000;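 active = activation above a per-plate cutoff, the mean activation of sample wells on that plate plus 3 SD, cut at about 8% in these data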
# Hits are given with their value; – = inactive; ? = inconclusive; · = no result shown.
SMILES,MC4R antag cAMP,Beta apoptosis,CSC inhib,ANO1 block,ANO1 activ,MC4R barr agon
COc1ccc(CCNC(=O)c2cc(-c3ccccc3)on2)cc1OC,–,–,–,–,–,9.5
CCOC(=O)C(C)N1C(=O)S/C(=C\c2ccc(-c3ccccc3C(=O)O)o2)C1=O (stereo unspecified),–,–,–,–,–,–
COc1ccc(C(=O)OCC(=O)c2ccc(F)cc2)cc1OC,–,–,·,·,–,–
Clc1ccc(OCCCNCc2ccccc2)c2ccccc12,–,–,110,–,–,–
Cc1ccc(SCc2ccc(C(=O)Nc3cccc([N+](=O)[O-])c3)cc2)cc1,–,–,–,–,–,27.0
O=C1NN(c2cccc(Br)c2)C(=O)/C1=C\c1ccc(O)cc1,–,–,108,–,–,–
COc1ccc(/C=N/NC(=O)COc2ccccc2-c2ccccc2)cc1,–,–,–,–,–,–
Cc1cc(OCC(=O)NNC(=S)NC(=O)c2ccc(Br)o2)ccc1Cl,–,–,–,25,-4.56,–
OC(c1ccc(F)cc1)c1ncc(-c2ccc(Oc3ccccc3)cc2)[nH]1 (stereo unspecified),–,·,·,·,·,–
Cc1ccc(Cl)cc1NC(=O)c1cc2ccccc2cc1O,–,104,–,–,–,8.4
Cc1cc(C)c2sc(N(CCN(C)C)C(=O)CCS(=O)(=O)c3ccccc3)nc2c1,–,–,–,–,–,9.2
CC(C)(C)[C@H]1CCC(=O)N([C@H](CSc2ccccc2)Cc2ccccc2)CC1,–,–,139,–,–,–
COc1cc(OC)c(NC(=O)CCNS(=O)(=O)c2ccc3c(c2)CC(C)N3C(C)=O)cc1Cl (stereo unspecified),–,·,–,–,–,–
Cc1cccc(CN2C(=O)[C@@H]3Cc4c([nH]c5ccccc45)C(C)(C)N3C2=O)c1,–,·,76,–,–,–
CC1CCC(C(C)C)C(OCC(O)CNC(C)(C)C)C1 (stereo unspecified),–,–,–,–,–,–
COC(=O)c1cc(=O)n(CCc2ccc(OC)cc2)c(=Nc2ccc(F)c(Cl)c2)s1,–,–,100,–,–,–
COc1ccc(S(=O)(=O)N(C(=O)c2ccco2)c2cc3sc(=O)oc3c3ccccc23)cc1,–,98,–,–,–,–
Nc1c(/C=C2/C=CC(=O)C(O)=C2)c(=O)nc2sc(CC(=O)N3CCCCC3)nn12,–,–,–,–,-5.5,–
CCC(=O)c1ccc(N2CCN(C(=O)c3ccc(F)cc3)CC2)c(F)c1,–,–,–,25,–,–
COc1ccc(C(=O)NC2CCCc3ccccc32)cc1OC1CCN(C(C)=O)CC1 (stereo unspecified),–,–,–,–,–,–
COc1cc(C(=O)NS(=O)(=O)c2ccccc2C)ccc1Cc1cn(C)c2ccc(NC(=O)OC3CCCC3)cc12,·,–,–,100,·,·
CC(=O)Nc1ccc(S(=O)(=O)NCC(=O)OCC(=O)N2CC(C)OC(C)C2)cc1 (stereo unspecified),–,–,–,·,–,–
O=C1CC(NS(=O)(=O)c2ccc([N+](=O)[O-])cc2)CN1c1cccc(F)c1 (stereo unspecified),–,·,–,–,–,–
Cc1cccc(NC(=O)CCC(=O)N/N=C/c2ccc(O)cc2O)c1,–,–,79,–,–,–
COc1ccccc1CN(C)C(=O)c1cc(S(=O)(=O)N2CCCCCC2)ccc1OC,–,·,·,·,·,–
SMILES,MC4R antag cAMP,Beta apoptosis,CSC inhib,ANO1 block,ANO1 activ,MC4R barr agon
COc1ccc([C@H]2C[C@H](n3cc(-c4ccc(F)cc4)nn3)[C@@H](O)CN2C(=O)C2CCCCC2)cc1,–,·,·,·,·,–
CN(C)CCC(=O)c1ccc2c(c1)OCO2,33.4,–,–,–,–,–
Cc1ccc(N=Cc2c(C)[nH]n(-c3nc4ccccc4[nH]3)c2=O)cc1,–,91.9,94.8,–,–,–
CCOc1ccc(S(=O)(=O)N(C(=O)c2ccco2)c2cc3sc(=O)oc3c3ccccc23)cc1,–,99,–,–,–,–
CCOC(=O)c1cnc(-c2ccccc2O)nc1Cl,–,–,–,–,–,–
CCOC(=O)c1[nH]c(C)c(C(=O)OCC(=O)N(C)C2CCS(=O)(=O)C2)c1C (stereo unspecified),–,–,–,–,–,8.3
Cc1cc(S(=O)(=O)NCc2ccncc2)c(C)cc1Br,–,75,–,–,–,–
Cc1ccccc1NC(=O)Nc1nc(C(N)Cc2ccccc2)cs1 (stereo unspecified),–,·,·,·,·,–
Cc1ccc(C)c(S(=O)(=O)NCc2ccncc2)c1,–,–,–,–,–,–
CC(C)CSC1=NSC2=NC(=O)/C(=C\c3ccccc3)C(=N)N12,–,–,–,25,–,–
CC(C)N(C(=O)CSc1ncnc2sc(-c3ccccc3)cc12)C(C)C,–,–,·,25,–,–
COc1ccc(C2=NN(C(=O)CSc3nc(=O)n4cc(C)ccc4n3)C(c3ccc(C)cc3)C2)cc1 (stereo unspecified),–,·,–,–,–,–
Cc1c(N=Cc2cccs2)c(=O)n(-c2ccccc2)n1C,–,–,–,100,–,–
COC(=O)c1ccc(C)c(NC(=O)CSc2sc3c(O)cc(=O)[nH]c3c2C#N)c1,–,–,–,–,–,–
COc1cccc(/C=N/NC(=O)c2cc3cc([N+](=O)[O-])ccc3s2)c1O,–,82,106,–,–,–
O=C(NCCCc1ccc(F)cc1)C1CCC(=O)N(CCN2CCOCC2)C1 (stereo unspecified),–,–,–,–,–,–
Nc1cc2c3c(cccc3c1)C(=O)N(CCN1CCCC1)C2=O,–,75.1,–,–,–,–
COc1cc(C2c3cc4c(cc3CC3COC(=O)N32)OCO4)cc(OC)c1OC (stereo unspecified),–,·,·,·,–,–
Cc1cc2c(cc1C)C(c1cc(Br)ccc1F)CC(=O)N2 (stereo unspecified),–,–,172,–,–,–
Cc1occc1C(=O)N1CCN(c2ncccn2)CC1,–,–,–,–,-50,–
Cc1cc(NC(=O)c2sccc2C)n(-c2nc3ccccc3[nH]2)n1,–,·,–,–,–,–
O=C(Cc1ccc(-c2ccccc2)cc1)Nc1ncccc1O,–,–,–,–,–,–
O=C(CCC(=O)c1ccc(Cl)cc1)OCn1nnc2ccccc2c1=O,–,–,–,·,–,–
Nc1ncnc2c1ncn2[C@@H]1O[C@H](CNC(=O)[C@H](N)Cc2cscn2)[C@@H](O)[C@H]1O,–,·,·,·,·,–
COCCn1c(-c2ccccc2)csc1=Nc1cccnc1,–,·,–,25,–,–

# Screens: PubChem BioAssay, several laboratories
